Assay outcomes: PubChem, The Scripps Research Institute Molecular Screening Center
RORA act – activators of orphan receptor RORA, primary screen, cell-based, luminescence. Nuclear receptor ROR-alpha (Homo sapiens), P35398. CHO-K1 Gal4-RORA LBD luciferase reporter; percent increase over mock-subtracted basal signal. activation, % at 10 µM. hit rate 1.5% among 65,000;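 active = activation above the mean of all tested compounds plus 3 SD, cut at about 49% in these data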;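 also: 0% = DMSO-treated RORA cells and 100% = added signal equal to DMSO minus mock-transfected cells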
PKA inh – inhibitors of human PKA kinase activity, primary screen, biochemical, ATP-depletion luminescence, Kemptide substrate; hit rate 0.1% among 65,000; inhibition, % at 6 µM; cAMP-dependent protein kinase catalytic subunit alpha (Homo sapiens), P17612; PKA Kemptide phosphorylation, Kinase-Glo ATP luminescence; AID 524, 2006;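 active = inhibition above the screen-wide mean inhibition plus 3 SD, cut at about 21% in these data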
ROCK2 blocker – inhibitors of human ROCK2 kinase, primary screen, biochemical, high-throughput, luminescence. purified ROCK2, Kinase-Glo ATP depletion luminescence. Rho-associated protein kinase 2 (Homo sapiens), O75116. inhibition, % at 6 µM. hit rate 0.35% among 60,000;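 active = inhibition above the screen-wide mean inhibition plus 3 SD, cut at about 18% in these data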;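 also: plate controls were DMSO wells for no effect and Y-27632 control wells after no-enzyme background subtraction for full effect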
Target sequence (O75116 whole entry, looked up): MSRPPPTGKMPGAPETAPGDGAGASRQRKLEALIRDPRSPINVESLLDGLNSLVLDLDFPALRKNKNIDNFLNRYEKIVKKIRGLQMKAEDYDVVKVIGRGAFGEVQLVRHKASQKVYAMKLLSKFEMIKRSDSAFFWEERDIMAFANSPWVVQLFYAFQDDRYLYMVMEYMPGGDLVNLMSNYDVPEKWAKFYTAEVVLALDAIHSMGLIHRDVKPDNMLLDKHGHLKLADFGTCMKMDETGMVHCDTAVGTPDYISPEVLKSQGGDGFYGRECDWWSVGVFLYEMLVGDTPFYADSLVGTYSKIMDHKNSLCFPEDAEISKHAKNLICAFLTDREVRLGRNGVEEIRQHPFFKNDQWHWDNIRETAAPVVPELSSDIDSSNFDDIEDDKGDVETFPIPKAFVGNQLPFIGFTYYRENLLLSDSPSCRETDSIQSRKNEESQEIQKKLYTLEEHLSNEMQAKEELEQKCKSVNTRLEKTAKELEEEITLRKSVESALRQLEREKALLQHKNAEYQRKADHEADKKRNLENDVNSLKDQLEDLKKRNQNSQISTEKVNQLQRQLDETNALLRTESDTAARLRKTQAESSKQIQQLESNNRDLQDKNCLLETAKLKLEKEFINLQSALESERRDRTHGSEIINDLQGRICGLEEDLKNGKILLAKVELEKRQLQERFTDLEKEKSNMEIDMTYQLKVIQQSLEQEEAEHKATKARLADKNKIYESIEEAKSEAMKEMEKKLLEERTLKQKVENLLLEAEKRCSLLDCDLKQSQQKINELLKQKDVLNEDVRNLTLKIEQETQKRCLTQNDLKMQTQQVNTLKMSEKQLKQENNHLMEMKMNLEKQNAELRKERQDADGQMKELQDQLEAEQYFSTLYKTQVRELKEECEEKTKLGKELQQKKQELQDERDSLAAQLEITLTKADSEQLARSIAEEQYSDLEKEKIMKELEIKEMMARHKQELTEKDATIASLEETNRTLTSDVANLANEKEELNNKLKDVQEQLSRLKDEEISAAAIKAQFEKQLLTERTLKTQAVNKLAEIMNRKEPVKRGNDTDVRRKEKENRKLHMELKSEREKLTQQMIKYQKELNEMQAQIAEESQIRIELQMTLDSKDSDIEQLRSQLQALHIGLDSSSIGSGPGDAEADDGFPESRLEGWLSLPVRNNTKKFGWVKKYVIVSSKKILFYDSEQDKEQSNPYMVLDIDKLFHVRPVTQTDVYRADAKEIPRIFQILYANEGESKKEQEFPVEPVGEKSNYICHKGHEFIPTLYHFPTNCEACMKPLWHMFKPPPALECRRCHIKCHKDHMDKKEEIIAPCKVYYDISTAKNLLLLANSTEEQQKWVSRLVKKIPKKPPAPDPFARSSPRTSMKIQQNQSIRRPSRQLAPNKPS
SF1 activator – activators of human SF-1, primary screen, cell-based, CHO-K1, Gal4-SF-1 LBD, luciferase luminescence; CHO-K1 Gal4-SF-1 LBD luciferase reporter; % increase over DMSO SF-1-specific signal; hit rate 1.9% among 65,000; activation, % at 10 µM; Steroidogenic factor 1 (Homo sapiens), Q13285;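 active = activation above the mean activation of all tested compounds plus 3 SD, cut at about 50% in these data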
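Assay system – CHO-K1 cells with Gal4–hSF-1 LBD chimera plus Gal4-driven luciferase · Quantity – 4,000 cells per well · Times – compound added 1 h post-seeding, 20 h exposure at 37 °C, 5% CO2 · Measured by – luciferase light emission · Benchmarks – DMSO and mock-transfected background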
MMP-13 inhibitor – human MMP13 inhibitors, primary screen, biochemical, FRET peptide cleavage | inhibition, % at 4 µM | MMP-13 fTHP FRET cleavage, Mca fluorescence | hit rate 0.07% among 65,000 | Collagenase 3 (Homo sapiens), P45452;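 active = inhibition above the mean of compound-free control plate wells plus 3 SD, cut at about 14% in these data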;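 also: 0% = DMSO wells and 100% = wells with reference MMP-13 inhibitor after basal subtraction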
JNK3 blocker – JNK3 kinase activity inhibitors, primary screen, biochemical, human, purified enzyme; inhibition, % at 8 µM; HTS; hit rate 0.61% among 60,000; Mitogen-activated protein kinase 10 (Homo sapiens), P53779; in the data active = inhibition above about 17%;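 also: 0% = DMSO and 100% = reference inhibitor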
* hit, by the source's call. Compounds with a hit are over-represented: about 3.4% of the library has one in this group of screens.

Screening CCc1nc2c(sc3nc(N4CCOCC4)c4c(c32)CC(C)(C)OC4)c(=O)o1 returned RORA act -2, PKA inh 3, ROCK2 blocker 2, SF1 activator 8, MMP-13 inhibitor 5 and JNK3 blocker 2.
`Cc1nc2ccc(C(=O)N3CCN(c4ccccn4)CC3)cc2s1` gave RORA act -5, PKA inh 7, ROCK2 blocker 3, SF1 activator 5, MMP-13 inhibitor 2 and JNK3 blocker 0.
For COc1ccc(NC(=O)Nc2cccc(OC)c2)cc1 the results were RORA act 68*, PKA inh 5, ROCK2 blocker 0, SF1 activator 35, MMP-13 inhibitor -3 and JNK3 blocker -2.
Cc1nc(-c2ccc3c(c2)OCO3)cs1 was read as RORA act 0, PKA inh -3, SF1 activator 1 and MMP-13 inhibitor 2.
`CCOc1cc(-c2cc(-c3ccc(N)cc3)nc(N)c2C#N)ccc1O` gave RORA act 32, PKA inh 14, ROCK2 blocker 7, SF1 activator 54*, MMP-13 inhibitor -173 and JNK3 blocker 14.
`COc1ccc(C(CNC(=O)c2ccc(S(=O)(=O)N3CCOCC3)cc2)N2CCCCC2)cc1` (stereo not drawn) gave RORA act -10, PKA inh 4, ROCK2 blocker 4, SF1 activator 15, MMP-13 inhibitor 0 and JNK3 blocker -4.
Screening CCOC(=O)N1CCN(c2cc3nccnc3cc2F)CC1 returned RORA act -9, PKA inh 2, ROCK2 blocker 4, SF1 activator -10, MMP-13 inhibitor 5 and JNK3 blocker 6.
`O=C(Nc1sc2c(c1C(=O)NC1CC1)CCCCCC2)c1ccco1` gave RORA act -13, PKA inh 7, ROCK2 blocker 8, SF1 activator -8, MMP-13 inhibitor -1 and JNK3 blocker 4.
For O=C(O)CCC(NS(=O)(=O)c1ccc(-c2ccccc2)cc1)C(=O)O (stereo not drawn) the results were RORA act -3, PKA inh 2, SF1 activator 2 and MMP-13 inhibitor 50*.
O=C(c1ccccc1)c1ccc(C(=O)N2CCN(c3ccc(F)cc3)CC2)o1 was read as RORA act 4, PKA inh 16, ROCK2 blocker 5, SF1 activator -18, MMP-13 inhibitor 1 and JNK3 blocker -1.
CC1CCN(C(=O)CSc2ccc3nnc(-c4ccccc4)n3n2)CC1 was read as RORA act -8, PKA inh 12, ROCK2 blocker 5, SF1 activator -8, MMP-13 inhibitor -2 and JNK3 blocker 9.
Screening C/C(N)=C(/C#N)C(=O)CSc1nnc(NC(C)C)s1 returned RORA act 13, PKA inh 5, ROCK2 blocker -3, SF1 activator 29, MMP-13 inhibitor 4 and JNK3 blocker 3.
Screening CC(C)(C)C1CCc2[nH]c3ccccc3c(=O)c2C1 (stereo not drawn) returned RORA act 98*, PKA inh 1, ROCK2 blocker 2, SF1 activator 56*, MMP-13 inhibitor -2 and JNK3 blocker 2.
COc1ccc(C2C(C(C)=O)=C(O)C(=O)N2c2nccs2)cc1OC (stereo not drawn) was read as RORA act -13, PKA inh 1, ROCK2 blocker -11, SF1 activator -7, MMP-13 inhibitor 8 and JNK3 blocker 5.
`CCCOc1ccc(-c2nnc(N)s2)cc1` gave RORA act 44, PKA inh 5, ROCK2 blocker 3, SF1 activator 59*, MMP-13 inhibitor -1 and JNK3 blocker -7.
`O=C(NCc1ccco1)c1ccc2ccccc2c1` gave RORA act 68*, PKA inh -7, ROCK2 blocker -3, SF1 activator 48, MMP-13 inhibitor 8 and JNK3 blocker 3.
Cn1c(=O)n(CCOc2ccccc2Cl)c2ccccc21 was read as RORA act 37, PKA inh 7, ROCK2 blocker 3, SF1 activator 71*, MMP-13 inhibitor 3 and JNK3 blocker -1.
For O=C(Nc1cccc(-c2cn3ccsc3n2)c1)c1ccccc1 the results were RORA act 49*, PKA inh 2, ROCK2 blocker 2, SF1 activator 27, MMP-13 inhibitor -6 and JNK3 blocker -1.
Screening CCC(=O)Nc1nc2cc(OC)ccc2s1 returned RORA act 14, PKA inh -8, ROCK2 blocker 3, SF1 activator 1, MMP-13 inhibitor 3 and JNK3 blocker 4.
`O=C(NCc1ccc2c(c1)OCO2)c1cccnc1` gave RORA act -15, PKA inh -2, ROCK2 blocker -4, SF1 activator 8, MMP-13 inhibitor 6 and JNK3 blocker -7.
Screening COc1ccc(OC)c(C2C3=C(CCCC3=O)Nc3nc4ccccc4n32)c1 (stereo not drawn) returned RORA act -12, PKA inh 15, ROCK2 blocker 10, SF1 activator 11, MMP-13 inhibitor -7 and JNK3 blocker 5.
For Cc1cc(NC(=O)CN2CCCC2c2nc3ccccc3s2)no1 (stereo not drawn) the results were RORA act -17, PKA inh 6, ROCK2 blocker 2, SF1 activator -16, MMP-13 inhibitor 3 and JNK3 blocker 6.
For OC1CCCCC1Sc1nc2ccccc2s1 (stereo not drawn) the results were RORA act 30, PKA inh 0, ROCK2 blocker -4, SF1 activator 59*, MMP-13 inhibitor 0 and JNK3 blocker -3.
O=C(CSc1ncn[nH]1)Nc1nc(-c2ccccc2)ns1 was read as RORA act 38, PKA inh 4, ROCK2 blocker 5, SF1 activator 55*, MMP-13 inhibitor 8 and JNK3 blocker -1.
`COc1ccc2c(c1OC)C(=O)N1c3ccccc3SC21` (stereo not drawn) gave RORA act 10, PKA inh 4, ROCK2 blocker 11, SF1 activator 72*, MMP-13 inhibitor -11 and JNK3 blocker 1.
CCCCC(CCC(=O)O)(C(=O)OCC)c1csc(N)n1 (stereo not drawn) was read as RORA act -18, PKA inh -2, ROCK2 blocker 4, SF1 activator -7, MMP-13 inhibitor 0 and JNK3 blocker -5.
`CS(=O)(=O)N1CCN(c2nc3ccccc3s2)CC1` gave RORA act 58*, PKA inh 0, ROCK2 blocker -4, SF1 activator 28, MMP-13 inhibitor 0 and JNK3 blocker -3.
For CCOC(=O)c1cnc(Nc2nc3ccccc3o2)nc1CN1CCN(c2ccccc2)CC1 the results were RORA act 7, PKA inh 10, ROCK2 blocker 2, SF1 activator 18, MMP-13 inhibitor 1 and JNK3 blocker -7.
For COc1ccccc1-c1nnc(SCC(=O)O)n1C the results were RORA act -8, PKA inh 2, ROCK2 blocker 5, SF1 activator -4, MMP-13 inhibitor -2 and JNK3 blocker 1.
